FN deposition inh: fibronectin deposition inhibition | AH1F fibroblasts, Alexa488-fibronectin deposition fluorescence, overnight | inhibition, % at 12.6 µM | 350,000 compounds, 0.086% hits | AID 743247;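 active = mean inhibition across replicates of 30% or more, regardless of how many single replicates reach that level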;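 note: positive control wells lacked labelled fibronectin entirely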
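Material: AH1F fibroblast monolayer depositing Alexa488-labelled fibronectin into matrix / Amount: 10000 AH1F cells per well / Signal: fluorescence 485/525 nm / Medium: DMEM, 2% serum / Compound: single dose, pinned / Incubation: 1 h cell adhesion before compound, then overnight fibronectin incubation / Reagent: Alexa488-FN, 24 nM final / Read-out: inhibition of fibronectin deposition signal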
ERp5 inh: ERp5 (human) disulfide isomerase inhibition; inhibition, % at 9.99 µM; AID 651711; Q15084; ERp5 insulin aggregation, absorbance 650 nm, 90 min; 350,000 compounds, 0.05% hits;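 active = mean replicate inhibition above about 25%, with every replicate also reaching it, limit read from the data, passing the limit was not always enough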
PDI inh: blocks human protein disulfide isomerase activity | P07237 | PDI insulin aggregation turbidity, A650, 90 min | inhibition, % at 10 µM | 350,000 compounds, 0.052% hits;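 active = mean inhibition across replicates of 30% or more, whatever share of single replicates reach that level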
ARNT-TACC3 inh: disrupts binding between human ARNT and TACC3; Q9Y6A5; AlphaScreen His-ARNT PAS-B/GST-TACC3 binding, luminescence; TACC3 fragment carries E629A point mutation; inhibition, % at 9.99 µM; 390,000 compounds, 0.66% hits; AID 623870;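 active = mean inhibition of replicates at least 50% and at least half of replicates each reaching 50%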;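 note: 0% = complete ARNT plus TACC3 wells and 100% = ARNT alone without TACC3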
AF4-AF9 inh: blocks AF4 peptide binding to human AF9. P42568. AlphaScreen, biotin-AF4 peptide binding to FLAG-AF9. inhibition, % at 10 µM. 350,000 compounds, 0.47% hits;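 active = every replicate reaching a set inhibition limit, whatever the replicate mean, cut at about 25% in these data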;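 note: 0% = plate neutral control median and 100% = total signal loss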
Target sequence (P42568 whole entry, looked up): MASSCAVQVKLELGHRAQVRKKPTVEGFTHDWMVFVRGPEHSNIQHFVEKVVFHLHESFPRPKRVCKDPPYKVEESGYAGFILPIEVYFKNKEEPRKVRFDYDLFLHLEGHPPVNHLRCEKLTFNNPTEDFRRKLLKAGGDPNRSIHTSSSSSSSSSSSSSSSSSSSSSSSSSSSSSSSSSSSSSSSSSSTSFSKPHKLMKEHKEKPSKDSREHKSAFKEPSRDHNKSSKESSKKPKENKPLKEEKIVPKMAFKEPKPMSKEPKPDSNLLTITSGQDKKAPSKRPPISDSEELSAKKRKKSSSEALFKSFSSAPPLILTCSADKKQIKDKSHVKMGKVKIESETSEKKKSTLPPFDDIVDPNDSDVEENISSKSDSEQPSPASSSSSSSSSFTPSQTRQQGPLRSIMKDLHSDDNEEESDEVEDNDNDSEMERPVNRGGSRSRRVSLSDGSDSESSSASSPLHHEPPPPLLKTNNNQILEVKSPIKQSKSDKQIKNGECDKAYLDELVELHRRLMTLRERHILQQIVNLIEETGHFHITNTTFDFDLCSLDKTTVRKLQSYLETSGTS
FGF22 binding: shifts melting point of recombinant human FGF22; recombinant FGF22 thermal shift, SYPRO orange fluorescence; percent of sucrose octasulfate shift, DMSO zero; Q9HCT0; activity (Tm shift, normalised), % at 9.99 µM; 340,000 compounds, 1.5% hits;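 active = mean Tm shift, scaled 0 neutral to 100 positive control, at about 1.3% or above, every replicate too, limit read from the data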
An asterisk follows results filed as active; / = no result given; ! = not active in a repeat. Hits are enriched below; roughly 2.1% of the tested compounds scored in any of these assays.

SMILES	FN deposition inh	ERp5 inh	PDI inh	ARNT-TACC3 inh	AF4-AF9 inh	FGF22 binding
Cc1ccc(C(=O)Nc2c(C)n(C)n(-c3ccccc3)c2=O)cc1	12.2	-1.6	-3.2	-2.1	-2.1	43.9*
COc1ccc(-c2nc(C)ncc2-c2csc(C)n2)c(O)c1	/	/	14.5	-4.9	/	/
O=C(COC(=O)CNC(=O)c1ccccc1Cl)NC1CC1	-1.5	-6.8	2.4	-9.6	1.3	-0.1
O=C(NN=Cc1c(O)ccc2ccccc12)c1ccc2c(c1)OCO2	-7.6	2.6	7.5	-1.4	-4.0	0.1
Cc1ccc(S(=O)(=O)N[C@H]2CC[C@@H](CC(=O)NC3CCCCC3)O[C@@H]2CO)cc1	12.2	5.2	/	-8.3	-2.5	0.1
Cc1nccn1-c1ccc(C(F)(F)F)cc1NC=O	/	/	-4.8	/	/	/
Cc1ccc(N/N=C(\C#N)C(N)=S)cc1C	-17.9	0.9	-0.9	-4.9	1.8	43.8*
Cc1sc(NC(=O)CCCC(=O)O)c(C(N)=O)c1-c1ccccc1	/	-0.9	-10.0	-9.8	0.4	42.9*
CCOC=C1C(=O)N(C(C)=O)c2cc(OC)c(OC)cc21	3.5	7.9	-2.4	-6.3	1.7	43.0*
Cc1ccc(/C=N/NC(=O)CNC(=O)c2ccc(C)c([N+](=O)[O-])c2)o1	/	7.3	-4.3	3.2	0.1	0.4
Oc1ccc(/C=N/N(Cc2ccccc2)c2ccccc2)c(O)c1O	-5.3	1.9	-1.4	9.8	27.0*	0.2
COc1ccccc1S(=O)(=O)N[C@H]1C=C[C@H](CC(=O)N2CCOCC2)O[C@@H]1CO	4.0	-2.3	/	-13.2	-5.0	0.2
CN(C)/C=N/c1nc2ncc(-c3ccc(Cl)cc3)c(/N=C/N(C)C)n2n1	-9.7	2.3	-8.5	-6.5	0.6	43.1*
CC(C)C(NC(=O)c1ccccc1F)C(=O)NCc1ccccc1 (centres undefined)	3.5	2.4	9.1	-1.0	-1.6	-0.2
CO[C@H](CN(C)S(=O)(=O)c1ccccc1)[C@@H](C)CN(Cc1ccccc1Cl)[C@@H](C)CO	-13.5	0.6	/	29.0	2.6	-0.2
CC(=O)N1[C@H](C(=O)Nc2ccccc2)[C@@H](CO)[C@@H]2Cn3c(ccc(C4=CCCC4)c3=O)[C@@H]21	/	-0.2	/	-3.1	-19.2	-0.1
CCCNC(=O)N(C)C[C@@H]1Oc2ncc(C#Cc3ccncc3)cc2C(=O)N([C@@H](C)CO)C[C@H]1C	-2.2	11.6	/	4.8	-8.3	0.1
COc1ccc(NC(=S)NNC(=O)c2nnn(-c3ccccc3)c2C)cc1	-1.0	2.0	-5.2	61.9*	-1.5	0.1
COc1ccc(NC(=O)COc2nc3ccccc3nc2N2CCOCC2)c(OC)c1	1.1	3.0	-2.1	-1.7	-5.0	43.2*
CS(=O)(=O)c1ccc(C(=O)OCc2nnc(-c3ccc(Cl)cc3)o2)cc1[N+](=O)[O-]	/	/	89.5*	2.9	/	/
O=C(C1CCOCC1)N1CC(=O)N2[C@H](CO)[C@H](c3ccc(C#Cc4cccc(F)c4)cc3)[C@@H]2C1	/	3.2	/	/	-0.2	-0.1
CN1/C(=C\C(=O)c2cccc(S(=O)(=O)N3CCCCC3)c2)C(C)(C)c2ccccc21	-3.0	5.6	-2.6	-49.3	-13.5	43.0*
CC(=O)Nc1ccc(NC(=O)CSc2nnc(-c3ccco3)o2)cc1	3.1	-4.5	-1.7	-17.0	-8.0	43.6*
O=C(C[C@@H]1C[C@@H]2c3cc(NC(=O)C4CCOCC4)ccc3O[C@@H]2[C@@H](CO)O1)NCc1cccnc1	0.1	0.0	/	-8.1	5.5	0.0
O=C(COC(=O)c1cccnc1)Nc1ccc2c(c1)OCO2	-19.8	-2.9	-4.6	-10.2	-13.0	43.3*
SMILES	FN deposition inh	ERp5 inh	PDI inh	ARNT-TACC3 inh	AF4-AF9 inh	FGF22 binding
O=C(NCc1ccccn1)c1n[nH]c2ccccc12	-3.9	/	-28.3	24.0*	/	/
CN1CCN(CCCN2c3ccccc3Sc3ccc(S(=O)(=O)N(C)C)cc32)CC1	-1.2	-0.4	3.5	10.2	24.2	-0.3
CCOC(=O)c1cc2c(=Cc3ccc(N(C)C)cc3)c3ccccc3n2[n+]1C	5.2	-3.3	5.3	/	51.9*	-0.1
COc1ccc(NC(=O)Nc2ccc3c(c2)C(=O)N([C@@H](C)CO)C[C@@H](C)[C@@H](CN(C)CC2CCCCC2)OCCCC[C@H](C)O3)cc1	/	2.9	/	-0.2	0.6	1.3*
C[C@H]1CN([C@@H](C)CO)C(=O)c2ccccc2-c2ccccc2CO[C@H]1CN(C)Cc1ccc(C(F)(F)F)cc1	-14.6	2.3	/	/	2.7	/
Cc1ccc(S(=O)(=O)N(C)C[C@@H]2OCCCC[C@@H](C)Oc3ccc(NC(=O)Nc4cccc5ccccc45)cc3C(=O)N([C@@H](C)CO)C[C@@H]2C)cc1	-7.6	-3.7	/	27.1	2.3	0.2
CN(C)CCCNS(=O)(=O)c1ccc(N2CCC(c3ccc(Cl)cc3)=N2)cc1	40.7*	/	/	/	/	/
O=C(C[C@@H]1CC[C@H]2[C@@H](COC[C@H](O)CN2S(=O)(=O)c2cccc(Cl)c2)O1)Nc1ccc(-c2ccccc2)cc1	19.0	-3.0	/	16.0	-0.5	2.7*
CC(=O)c1sc(NC(=O)CCCOc2ccc(Cl)cc2)nc1C	3.1	-2.5	0.3	-3.2	-2.6	43.2*
COCCN(C(=O)C(=O)NC1CCCC1)C(C(=O)NC1CCCC1)c1ccccc1F (centres undefined)	1.8	-0.8	-2.9	3.3	0.2	43.6*
O=C(Nc1ccc2c(c1)[C@@H]1C[C@@H](CC(=O)N3CCc4ccccc4C3)O[C@H](CO)[C@@H]1O2)c1ccc2c(c1)OCO2	-11.0	4.2	/	14.5	3.6	-0.1
O=c1c2c(-c3ccccc3)csc2ncn1/N=C/c1cccc([N+](=O)[O-])c1O	-2.0	-4.2	-4.4	72.5*	5.9	0.1
CCCNC(=O)N[C@@H]1CC[C@@H](CC(=O)N2CCN(C)CC2)O[C@H]1CO	9.8	0.8	/	-0.5	2.6	-0.3
Nc1nc(-c2cc3c(cc2Cl)OCCO3)cs1	31.8*	-1.3	21.3	1.6	1.0	-0.2
CC(=O)Nc1ccc(-c2csc(NC(=O)CCCc3cccs3)n2)cc1	-1.8	1.7	14.4	/	-0.9	2.1*
Cc1ccccc1-c1ccc([C@@H]2[C@H](CO)N3CCCCN(C(=O)c4cccnc4)C[C@@H]23)cc1	/	4.4	/	-0.3	3.7	-0.2
Cc1ccc(S(=O)(=O)N(C)C)cc1NC(=O)COC(=O)C1(c2ccccc2)CC1	-4.5	27.8*	-2.6	-4.7	-28.7	-0.5
CNC(=S)NCCc1ccc(OC)cc1	-11.5	2.1	-0.4	/	-1.6	43.4*
CO[C@H]1CN(C)C(=O)c2ccc(NS(=O)(=O)c3ccc(Cl)cc3)cc2OC[C@@H](C)N(C)C[C@@H]1C	7.9	-2.0	/	-6.4	-0.3	-0.1
NC(=O)c1ccc(NC(=O)c2cncn2-c2ccccc2)cc1	2.1	1.5	24.6	-4.5	-1.8	-0.2
COc1ccc(NC(=S)NNC(=O)c2ccc(S(=O)(=O)N3CCOCC3)cc2)cc1	2.7	0.6	7.8	-2.1	1.2	1.4*

Bioassay records as filed in PubChem.
